The test system of assay [1] is Cancer cell lines. The assay is described as follows: Cytotoxicity against human breast cancer cells at 10 ug/mL. In kind it is functional, cell-based.
Assay [2] relates to NCI-H187. The assay is described as follows: Cytotoxicity against human NCI-H187 cells at 10 ug/mL. In kind it is functional, cell-based.
Assay [3] in a line: Cytotoxicity against human breast cancer cells. Particulars: Cancer cell lines. In kind it is functional, cell-based.
Assay [4] deals with Mycobacterium tuberculosis. The assay is described as follows: Antimycobacterial activity against Mycobacterium tuberculosis H37Ra by microplate alamar blue assay. In kind it is functional. In short, it runs like this:
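Microplate Alamar Blue assay against Mycobacterium tuberculosis H37Ra, with isoniazid and kanamycin sulfate as reference drugs.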

For assay [5], the system named is NCI-H187. The assay is described as follows: Cytotoxicity against human NCI-H187 cells. In kind it is functional, cell-based.
Assay [6] relates to KB. The assay is described as follows: Cytotoxicity against human KB cells. In kind it is functional, cell-based.

In brackets after ≈: the same amount, converted by molar mass. Activity calls are given as the source filed them. The calls are words filed in the database; no cut-off is given here.

By IC50 is commonly meant the concentration that inhibits the measured activity by half. Low readings indicate greater potency, high ones weaker potency. A word on the MIC: it is the lowest concentration that inhibits growth of the organism. Read a high MIC as weaker potency.

With `COc1cc(O)c2c(=O)cc(-c3ccc(O)c(-c4c(O)cc(O)c5c(=O)cc(-c6ccc(O)cc6)oc45)c3)oc2c1`, the result in assay [1] and in assay [2] was inactive.

As for `C=C(C)[C@@H]1CC[C@]2(C)CC[C@]3(C)[C@H](CC[C@@H]4[C@@]5(C)CC[C@H](OC(C)=O)C(C)(C)[C@@H]5CC[C@]43C)[C@@H]12`, the result in assay [1] and in assay [2] was inactive.

For `COc1cc(O)c2c(=O)cc(-c3ccc(OC)c(-c4c(O)cc(O)c5c(=O)cc(-c6ccc(O)cc6)oc45)c3)oc2c1`, the result in assay [1] and in assay [2] was inactive.

Consider `COC(=O)C[C@@]1(C)C(C(C)(C)C(=O)OC)CC[C@@]2(C)C3=CC[C@@]4(C(=O)O)CCC(C)(C)CC4[C@]3(C)CCC12` (stereo partly specified), for which the IC50 in assay [3] was 7.08 µg/mL (≈ 13.3 µM); in assay [5], 4.65 µg/mL (≈ 8.76 µM). Moreover, inhibition of growth in assay [4] (MIC) required 3.13 µg/mL (≈ 5.9 µM).

`COc1ccc(-c2cc(=O)c3c(O)cc(O)c(-c4cc(-c5cc(=O)c6c(O)cc(OC)cc6o5)ccc4O)c3o2)cc1`: the outcome in assay [1] and in assay [2] was inactive.

Consider `C=C[C@@]1(C)C(=O)C=C2C(=CC[C@@H]3C(C)(C)[C@H](O)C(=O)C[C@@]23C)[C@H]1O`, for which the outcome in assay [1] and in assay [2] was inactive.

In assay [4], `NC[C@H]1O[C@H](O[C@H]2[C@H](O)[C@@H](O[C@H]3O[C@H](CO)[C@@H](O)[C@H](N)[C@H]3O)[C@H](N)C[C@@H]2N)[C@H](O)[C@@H](O)[C@@H]1O.O=S(=O)(O)O` [KANAMYCIN SULFATE] had an MIC of 1.25 µg/mL.

For the molecule `COC(=O)C(C)(C)C1CC[C@@]2(C)C3=CC[C@@]4(C(=O)O)CCC(C)(C)CC4[C@]3(C)CCC2[C@@]1(C)CC(=O)O` (stereo partly specified), the result in assay [1] and in assay [2] was inactive.

`Cc1c2ccncc2c(C)c2c1[nH]c1ccccc12` [ELLIPTECINE]: the values for the IC50 in assay [3], in assay [5] and in assay [6] were 0.13 µg/mL (≈ 0.528 µM), 0.52 µg/mL (≈ 2.11 µM) and 0.41 µg/mL (≈ 1.66 µM), respectively.

For the molecule `C=C(C)[C@@H]1CC[C@]2(C)CC[C@]3(C)[C@H](CC[C@@H]4[C@@]5(C)CC[C@H](O)C(C)(C)[C@@H]5CC[C@]43C)[C@@H]12`, the outcome in assay [1] and in assay [2] was inactive.

For the molecule `NNC(=O)c1ccncc1` [ISONIAZID], in assay [4], it took 0.05 µg/mL (≈ 0.365 µM) to inhibit growth (MIC).

For the molecule `CC(=O)O[C@H]1CC[C@]2(C)[C@H]3CC[C@]4(C)C(=CC[C@@]5(C(=O)O)CCC(C)(C)C[C@H]54)[C@]3(C)CC[C@H]2C1(C)C`, the result in assay [1] and in assay [2] was inactive.

In the case of `C=C[C@]1(C)C=C2CC[C@@H]3C(C)(C)[C@H](O)C(=O)C[C@@]3(C)[C@@H]2C[C@@H]1O`, the result in assay [1] and in assay [2] was inactive.

On to `CC1(C)[C@H](O)[C@@H](O)C[C@]2(C)[C@@H]1CC[C@]13C=C[C@](C)(C1)C(=O)C[C@H]32`, for which the outcome in assay [1] and in assay [2] was inactive.

For the molecule `C=Cc1c(C)c(O)cc2c1CCC(C(C)(C)C(=O)O)[C@@]2(C)CC(=O)O` (stereo partly specified), the result in assay [1] and in assay [2] was inactive.

Consider `CC1(C)CC[C@]2(C(=O)O)CC=C3[C@]4(C)CC[C@H]5C(C)(C)[C@@H](O)CC[C@]5(C)[C@H]4CC[C@@]3(C)[C@@H]2C1`, for which the outcome in assay [1] and in assay [2] was inactive.

Take `O=c1cc(-c2ccc(O)c(-c3c(O)cc(O)c4c(=O)cc(-c5ccc(O)cc5)oc34)c2)oc2cc(O)cc(O)c12`: the outcome in assay [1] and in assay [2] was inactive.

Take `C=C(C)[C@H]1CC[C@]2(C)[C@H]3CC[C@@H]4[C@@]5(C)CC[C@H](O)C(C)(C)[C@@H]5CC[C@@]4(C)[C@]3(C)CC[C@@H]12`: the outcome in assay [1] and in assay [2] was inactive.

(Values after ChEMBL document CHEMBL1144725, “Seco-terpenoids and other constituents from Elateriospermum tapos” (J Nat Prod, 2008).)
